According to ChEMBL document CHEMBL3351969, “Chalcone based azacarboline analogues as novel antitubulin agents: design, synthesis, biological evaluation and molecular modelling studies” (Eur J Med Chem, 2014):
pIC50: −log10 of the molar value. Counter-ions that a name gives are not always drawn. Activity calls are given as the source filed them. The calls are words filed in the database; no cut-off is given here.

Columns and labels:
[1] = test system: THP-1; assay: Cytotoxicity against human THP1 cells assessed as growth inhibition at 50 uM after 48 hrs by sulforhodamine B assay; format: functional; details: THP-1, 48 h, read-out: GI
Procedure, shortened: (§1)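 Single-point SRB screen at 50 µM. Cells were seeded and grown 24 h at 37°C in a CO2 incubator, then exposed to compound in complete medium for 48 h. Cells were fixed with 50% TCA for 1 h at 4°C, water-washed, and stained with 0.4% SRB in 1% acetic acid for 30 min. After 1% TCA washes, dye was dissolved in Tris-HCl (0.01 M, pH 10.4) and OD read at 540 nm.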

[2] = test system: COLO 205; assay: Cytotoxicity against human COLO205 cells assessed as growth inhibition after 48 hrs by sulforhodamine B assay; format: functional, cell-based; details: COLO 205, 48 h
Procedure, shortened: (§2)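 SRB growth assay with compound dilutions over several concentrations. Cells were pre-grown 24 h at 37°C in a CO2 incubator, then exposed for 48 h. Cells were fixed with 50% TCA (1 h, 4°C) and stained with 0.4% SRB in 1% acetic acid for 30 min. Bound dye was solubilised in 0.01 M Tris-HCl (pH 10.4) and read at 540 nm. Percent inhibition versus untreated (blank-subtracted) was used to calculate IC50.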

[3] = Cytotoxicity against human HCT116 cells assessed as growth inhibition at 50 uM after 48 hrs by sulforhodamine B assay; format: functional; details: HCT-116, 48 h, read-out: GI; procedure, shortened: as §1
[4] = Cytotoxicity against human HCT116 cells assessed as growth inhibition after 48 hrs by sulforhodamine B assay; format: functional, cell-based; details: HCT-116, 48 h; procedure, shortened: as §2
[5] = test system: COLO 205; assay: Cytotoxicity against human COLO205 cells assessed as growth inhibition at 50 uM after 48 hrs by sulforhodamine B assay; format: functional; details: COLO 205, 48 h, read-out: GI; procedure, shortened: as §1
[6] = target: Tubulin; assay: Inhibition of tubulin (unknown origin) polymerization after 1 hr by spectrophotometry; format: protein-complex assay, Homo sapiens
Procedure, shortened: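 Kit tubulin (10 mg in 1 mL general tubulin buffer plus 10 µL of 100 mM GTP) was held at 4°C. Compounds came from a 100 µM DMSO stock diluted to 50, 25 and 10 µM (pre-assay dilutions). Compound was pre-warmed in plate wells 2 min at 37°C before adding tubulin diluted in polymerization buffer (general buffer, glycerol buffer, GTP).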

[7] = test system: THP-1; assay: Cytotoxicity against human THP1 cells assessed as growth inhibition after 48 hrs by sulforhodamine B assay; format: functional, cell-based; details: THP-1, 48 h; procedure, shortened: as §2
[8] = test system: A549; assay: Cytotoxicity against human A549 cells assessed as growth inhibition at 50 uM after 48 hrs by sulforhodamine B assay; format: functional; details: for inhibition of growth at 50 µM: A549, 48 h, read-out: GI; procedure, shortened: as §1
[9] = test system: COLO 205; assay: Cytotoxicity against human COLO205 cells assessed as growth inhibition at 1 uM after 48 hrs by sulforhodamine B assay; format: functional; details: COLO 205, 48 h, read-out: GI
[10] = Cytotoxicity against human HCT116 cells assessed as growth inhibition at 1 uM after 48 hrs by sulforhodamine B assay; format: functional; details: HCT-116, 48 h, read-out: GI
[11] = test system: THP-1; assay: Cytotoxicity against human THP1 cells assessed as growth inhibition at 1 uM after 48 hrs by sulforhodamine B assay; format: functional; details: THP-1, 48 h, read-out: GI
[12] = test system: THP-1; assay: Disruption of microtubule organization in human THP1 cells at 1 uM after 48 hrs by immunofluorescence technique; format: cell-based
[13] = test system: A549; assay: Cytotoxicity against human A549 cells assessed as growth inhibition at 1 uM after 48 hrs by sulforhodamine B assay; format: functional; details: A549, 48 h, read-out: GI
[14] = test system: THP-1; assay: Disruption of microtubule organization in human THP1 cells at 5 uM after 48 hrs by immunofluorescence technique; format: cell-based
Procedure, shortened: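 THP-1 cells were exposed to 1 µM paclitaxel or 5 µM test agent for 48 h, alongside untreated controls. Microtubules and unassembled tubulin were immunostained (green) and DNA was stained with DAPI. Microtubule organisation was examined by confocal microscopy.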

COc1ccc(-c2cc3c4ccccc4n(C(C)=O)c3nn2)cc1OC
inhibition of growth at 50 µM [1]: 90% | pIC50 [2]: 5.24 | inhibition of growth at 50 µM [3]: 80% | pIC50 [4]: 5.36 | inhibition of growth at 50 µM [5]: 82% | pIC50 [6]: 5.31 | pIC50 [7]: 5.63 | inhibition of growth at 50 µM [8]: 12%

CC(=O)n1c2ccccc2c2cc(-c3ccc4ccccc4c3)nnc21
inhibition of growth at 50 µM [1]: 89% | pIC50 [2]: 5.24 | inhibition of growth at 50 µM [3]: 81% | pIC50 [4]: 5.35 | inhibition of growth at 50 µM [5]: 82% | pIC50 [6]: 5.05 | pIC50 [7]: 5.62 | growth inhibition (GI) [8]: inactive

COc1cccc2c1C(=O)c1c(O)c3c(c(O)c1C2=O)C[C@@](O)(C(=O)CO)C[C@@H]3O[C@H]1C[C@H](N)[C@H](O)[C@H](C)O1 [DOXORUBICIN HYDROCHLORIDE]
inhibition of growth at 1 µM [9]: 72% | inhibition of growth at 1 µM [10]: 66% | inhibition of growth at 1 µM [11]: 71%

CC(=O)O[C@H]1C(=O)[C@@]2(C)[C@H]([C@H](OC(=O)c3ccccc3)[C@]3(O)C[C@H](OC(=O)[C@H](O)[C@@H](NC(=O)c4ccccc4)c4ccccc4)C(C)=C1C3(C)C)[C@]1(OC(C)=O)CO[C@@H]1C[C@@H]2O [PACLITAXEL]
Activity [12]: Active | inhibition of growth at 1 µM [13]: 70%

CC(=O)n1c2ccccc2c2cc(-c3cccc4ccccc34)nnc21
inhibition of growth at 50 µM [1]: 89% | pIC50 [2]: 5.24 | inhibition of growth at 50 µM [3]: 80% | pIC50 [4]: 5.36 | inhibition of growth at 50 µM [5]: 83% | pIC50 [6]: 5.05 | pIC50 [7]: 5.62 | growth inhibition (GI) [8]: inactive

COc1ccc(-c2cc3c4ccccc4n(C(C)=O)c3nn2)cc1
inhibition of growth at 50 µM [1]: 81% | pIC50 [2]: 5.18 | inhibition of growth at 50 µM [3]: 72% | pIC50 [4]: 5.28 | inhibition of growth at 50 µM [5]: 72% | pIC50 [7]: 5.46 | inhibition of growth at 50 µM [8]: 10%

COc1cc(-c2cc3c4ccccc4n(C(C)=O)c3nn2)cc(OC)c1OC
inhibition of growth at 50 µM [1]: 99% | pIC50 [2]: 5.38 | inhibition of growth at 50 µM [3]: 86% | pIC50 [4]: 5.54 | inhibition of growth at 50 µM [5]: 89% | pIC50 [6]: 5.62 | Activity [14]: Active | pIC50 [7]: 5.95 | inhibition of growth at 50 µM [8]: 20%

CC(=O)n1c2cccc(Cl)c2c2cc(-c3cccc4ccccc34)nnc21
inhibition of growth at 50 µM [1]: 65% | pIC50 [2]: 4.74 | inhibition of growth at 50 µM [3]: 44% | pIC50 [4]: 4.81 | inhibition of growth at 50 µM [5]: 40% | pIC50 [7]: 4.85 | inhibition of growth at 50 µM [8]: 18%

CC(=O)n1c2ccccc2c2cc(-c3ccc[nH]3)nnc21
inhibition of growth at 50 µM [1]: 78% | pIC50 [2]: 5.14 | inhibition of growth at 50 µM [3]: 72% | pIC50 [4]: 5.21 | inhibition of growth at 50 µM [5]: 68% | pIC50 [7]: 5.37 | inhibition of growth at 50 µM [8]: 12%
